The record followed here is ChEMBL document CHEMBL1122745, “In the search for new anticancer drugs. 9. Synthesis and anticancer activity of spin-labeled analogues of N,N:N',N':N",N"-Tri-1,2-ethanediylphosphoric triamide and N,N:N',N':N",N"-tri-1,2-ethanediylphosphorothioic triamide” (1984).

For experiment [1], the system named is Mus musculus. As to the kind of experiment: In vivo evaluation of 30 day survival against P388 lymphocytic leukemia in CD2F1 male mice at dose 6 mg/kg; out of 6 mice. It is filed as functional. A digest of the protocol: (§1)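 CD2F1 (CDF1) male mice transplanted with 10⁶ P388 lymphocytic leukemia cells, then dosed intraperitoneally once daily for 9 days starting after the day of transplantation. Groups of 6 mice. Read-out is the number of mice alive at 30 days over the total per group.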

In experiment [2] the test system is Mus musculus. The experiment is described as follows: In vivo evaluation of 30 day survival against P388 lymphocytic leukemia in CD2F1 male mice at dose 12 mg/kg; out of 6 mice. The class given is functional. The gist of the method:
as §1

In experiment [3] the test system is Mus musculus. As to the kind of experiment: In vivo evaluation of percent increase in life span (ILS) against P388 lymphocytic leukemia in infected CD2F1 male mice and at 15 dose mg/kg. It is filed as functional. A digest of the protocol: (§2)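 P388 lymphocytic leukemia (10⁶ cells) transplanted into male CD2F1 (CDF1) mice, with intraperitoneal treatment once daily for 9 days following the day of transplantation. Groups of 6. Survival days of treated (T) and control (C) mice were compared, and %ILS was calculated as [(T−C)/C]100.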

The subject of experiment [4] is Mus musculus. As to the kind of experiment: (§3) In vivo evaluation of 30 day survival against P388 lymphocytic leukemia in CD2F1 male mice at dose 15 mg/kg; out of 6 mice. It is filed as functional. The gist of the method: as §1
The test system of experiment [5] is Mus musculus. As to the kind of experiment: In vivo evaluation of percent increase in life span (ILS) against P388 lymphocytic leukemia in infected CD2F1 male mice and at 12 dose mg/kg. It is filed as functional. The gist of the method:
as §2

The subject of experiment [6] is Mus musculus. The experiment is described as follows: In vivo evaluation of percent increase in life span (ILS) against P388 lymphocytic leukemia in infected CD2F1 male mice and at 6 dose mg/kg. The class given is functional. The gist of the method: as §2
For experiment [7], the system named is Mus musculus. The experiment is described as follows: (§4) In vivo evaluation of 30 day survival against P388 lymphocytic leukemia in CD2F1 male mice at dose 20 mg/kg; out of 6 mice. It is filed as functional. The gist of the method: as §1
The test system of experiment [8] is Mus musculus. The experiment is described as follows: In vivo evaluation of 30 day survival against P388 lymphocytic leukemia in CD2F1 male mice at dose 7.5 mg/kg; out of 6 mice. The class given is functional. A digest of the protocol:
as §1

Experiment [9] has as its system Mus musculus. As to the kind of experiment: In vivo evaluation of 30 day survival against P388 lymphocytic leukemia in CD2F1 male mice at dose mg/kg; out of 6 mice. It is filed as functional. The gist of the method: as §1
In experiment [10] the test system is Mus musculus. As to the kind of experiment: In vivo evaluation of percent increase in life span (ILS) against P388 lymphocytic leukemia in infected CD2F1 male mice and at 3 dose mg/kg. It is filed as functional. The gist of the method: as §2
For experiment [11], the system named is Mus musculus. The experiment is described as follows: In vivo evaluation of 30 day survival against P388 lymphocytic leukemia in CD2F1 male mice at dose 10 mg/kg; out of 6 mice. It is filed as functional. The gist of the method:
as §1

Experiment [12] deals with Mus musculus. As to the kind of experiment: In vivo evaluation of percent increase in life span (ILS) against P388 lymphocytic leukemia in infected CD2F1 male mice and at 10 dose mg/kg. It is filed as functional. A digest of the protocol:
as §2

In experiment [13] the test system is Mus musculus. The experiment is described as follows: In vivo evaluation of percent increase in life span (ILS) against P388 lymphocytic leukemia in infected CD2F1 male mice and at 30 dose mg/kg. The class given is functional. A digest of the protocol: as §2
The subject of experiment [14] is Mus musculus. The experiment is described as §3. It is filed as functional. A digest of the protocol: as §1
The source holds these as a separate data set.

For experiment [15], the system named is Mus musculus. Described as §4. The class given is functional, organism-based. More on the design: dose 20 mg/kg. A digest of the protocol: as §1
Experiment [16] has as its system Mus musculus. As to the kind of experiment: In vivo evaluation of percent increase in life span (ILS) against P388 lymphocytic leukemia in infected CD2F1 male mice and at 160 dose mg/kg. It is filed as functional. A digest of the protocol: as §2
Experiment [17] concerns Mus musculus. The experiment is described as follows: (§5) In vivo evaluation of percent increase in life span (ILS) against P388 lymphocytic leukemia in infected CD2F1 male mice and at 80 dose mg/kg. It is filed as functional, organism-based. The gist of the method:
as §2

Experiment [18] has as its system Mus musculus. The experiment is described as follows: (§6) In vivo evaluation of 30 day survival against P388 lymphocytic leukemia in CD2F1 male mice at dose 80 mg/kg; out of 6 mice. The class given is functional, organism-based. The arrangement: dose 80 mg/kg. The gist of the method:
as §1

For experiment [19], the system named is Mus musculus. As to the kind of experiment: (§7) In vivo evaluation of 30 day survival against P388 lymphocytic leukemia in CD2F1 male mice at dose 40 mg/kg; out of 6 mice. It is filed as functional, organism-based. More on the design: dose 40 mg/kg. A digest of the protocol:
as §1

Experiment [20] concerns Mus musculus. The experiment is described as follows: In vivo evaluation of percent increase in life span (ILS) against P388 lymphocytic leukemia in infected CD2F1 male mice and at 40 dose mg/kg. The class given is functional. The gist of the method: as §2
Experiment [21] deals with Mus musculus. The experiment is described as follows: (§8) In vivo evaluation of 30 day survival against P388 lymphocytic leukemia in CD2F1 male mice at dose 160 mg/kg; out of 6 mice. It is filed as functional, organism-based. More on the design: dose 160 mg/kg. The gist of the method: as §1
Experiment [22] relates to Mus musculus. The experiment is described as §4. It is filed as functional. A digest of the protocol: as §1
The source holds these as a separate data set.

The test system of experiment [23] is Mus musculus. The experiment is described as follows: In vivo evaluation of 30 day survival against P388 lymphocytic leukemia in CD2F1 male mice at dose 30 mg/kg; out of 6 mice. It is filed as functional. A digest of the protocol:
as §1

The subject of experiment [24] is Mus musculus. Described as §7. The class given is functional. The gist of the method: as §1
Experiment [25] concerns Mus musculus. As to the kind of experiment: In vivo evaluation of percent increase in life span (ILS) against P388 lymphocytic leukemia in infected CD2F1 male mice and at dose mg/kg. It is filed as functional. A digest of the protocol: as §2
Experiment [26] concerns Mus musculus. As to the kind of experiment: In vivo evaluation of percent increase in life span (ILS) against P388 lymphocytic leukemia in infected CD2F1 male mice and at 20 dose mg/kg. It is filed as functional. The gist of the method: as §2
The test system of experiment [27] is Mus musculus. As to the kind of experiment: In vivo evaluation of percent increase in life span (ILS) against P388 lymphocytic leukemia in infected CD2F1 male mice and at dose. It is filed as functional. A digest of the protocol: as §2
For experiment [28], the system named is Mus musculus. The experiment is described as follows: In vivo evaluation of 30 day survival against P388 lymphocytic leukemia in CD2F1 male mice at dose 25 mg/kg; out of 6 mice. It is filed as functional. A digest of the protocol: as §1
The test system of experiment [29] is Mus musculus. As to the kind of experiment: In vivo evaluation of percent increase in life span (ILS) against P388 lymphocytic leukemia in infected CD2F1 male mice and at 25 dose mg/kg. It is filed as functional. The gist of the method:
as §2

For experiment [30], the system named is Mus musculus. The description is as §8. The class given is functional. A digest of the protocol: as §1
Experiment [31] concerns Mus musculus. The description is as §5. The class given is functional. A digest of the protocol: as §2
The subject of experiment [32] is Mus musculus. Described as §6. The class given is functional. A digest of the protocol:
as §1

“And” between values parts separate entries of the source, which are not always exact repeats. Identical values can stand only once.

For `CC1(C)CC(OP(=S)(N2CC2)N2CC2)CC(C)(C)N1[O]`, the “30 day survival / total” value in the experiment on Mus musculus [1] was 0; in the experiment with Mus musculus [2] it was 1; in the experiment on Mus musculus [4], 0. Besides, the ILS in the experiment on Mus musculus [3] is -8%; with Mus musculus [5] it was 103%; with Mus musculus [6], 45%.
Consider `CC1(C)CC(OP(=S)(N2CC2)N2CC2)CC(C)(C)N1O`, for which the “30 day survival / total” value in the experiment on Mus musculus [7], in the experiment with Mus musculus [8] and with Mus musculus [4] was 0 in each case.
`S=P(N1CC1)(N1CC1)N1CC1` [THIOTEPA]: in the experiment on Mus musculus [9], the “30 day survival / total” value was 0. For the same compound, the ILS in the experiment with Mus musculus [10] was found to be 83%; with Mus musculus [6], 141%.
For `CN(C1CC(C)(C)NC(C)(C)C1)P(=S)(N1CC1)N1CC1`, the “30 day survival / total” value with Mus musculus [11] and in the experiment on Mus musculus [4] was 0 in each case. The ILS is 20% in the experiment with Mus musculus [12] and 33% with Mus musculus [3].
For `CC1(C)CC(OC(=O)NP(=O)(N2CC2)N2CC2)CC(C)(C)N1[O]`, the figures for the ILS with Mus musculus [13] and with Mus musculus [3] were 81% and 42%, respectively.
As to `CN(C1CC(C)(C)N([O])C(C)(C)C1)P(=S)(NCCCl)N1CC1` (centres undefined), the 30 day survival / total in the experiment with Mus musculus [14] and with Mus musculus [15] was 0 in each case. Also, the ILS in the experiment with Mus musculus [12] was 13%; in the experiment on Mus musculus [3] it was 20%.
As for `CC1(C)CC(OP(=S)(NCCCl)NCCCl)CC(C)(C)N1[O]`, the ILS with Mus musculus [16] was 44%; in the experiment with Mus musculus [17], 30%; in the experiment on Mus musculus [20] it was 17% and 13%. The 30 day survival / total in the experiment with Mus musculus [18], in the experiment with Mus musculus [19], in the experiment on Mus musculus [21] and with Mus musculus [22] was 0 in each case.
In the case of `CC1(C)CC(NP(=S)(N2CC2)N2CC2)CC(C)(C)N1`, the results for the ILS with Mus musculus [13] and with Mus musculus [20] were 41% and 88%, respectively. The “30 day survival / total” value in the experiment with Mus musculus [23] and in the experiment on Mus musculus [24] was 0 throughout.
With `CC1(C)CC(OP(=O)(N2CC2)N2CC2)CC(C)(C)N1[O]`, the 30 day survival / total in the experiment on Mus musculus [14] and with Mus musculus [11] was 0 in each case. Besides, the ILS in the experiment on Mus musculus [12] worked out at 29%; in the experiment on Mus musculus [3], 5%.
With `CN(C1CC(C)(C)N([O])C(C)(C)C1)P(=S)(N1CC1)N1CC1`, the 30 day survival / total in the experiment on Mus musculus [14] and in the experiment on Mus musculus [22] was 0 each time. Further, the ILS with Mus musculus [25] was 27% and 16%.
`CC1(C)CC(NP(=S)(N2CC2)N2CC2)CC(C)(C)N1O`: the “30 day survival / total” value in the experiment on Mus musculus [11] and with Mus musculus [4] was 0 each time. The ILS with Mus musculus [12] came to 25%; in the experiment on Mus musculus [3], 34%.
As to `CN(C1CC(C)(C)N(O)C(C)(C)C1)P(=S)(N1CC1)N1CC1`, the “30 day survival / total” value with Mus musculus [7] and in the experiment with Mus musculus [4] was 0 in each case. The ILS with Mus musculus [26] was determined as 4%.
Turning to `CC1(C)CC(OP(=O)(N2CC2)N2CC2)CC(C)(C)N1O`, the “30 day survival / total” value with Mus musculus [11] and with Mus musculus [4] was 0 throughout. The ILS in the experiment with Mus musculus [27] is -2% and 23%.
In the case of `CC1(C)CC(NP(=S)(N2CC2)N2CC2)CC(C)(C)N1[O]`, the “30 day survival / total” value in the experiment on Mus musculus [7], in the experiment with Mus musculus [11] and with Mus musculus [28] was 0 throughout. Moreover, the ILS with Mus musculus [26] is given as 52%; in the experiment with Mus musculus [12], 34%; with Mus musculus [29], 96%.
As for `CC1(C)CC(OC(=O)NP(=O)(N2CC2)N2CC2)CC(C)(C)N1O`, the values for the ILS with Mus musculus [13] and with Mus musculus [3] were 48% and 25%, respectively. Moreover, the “30 day survival / total” value with Mus musculus [4] and with Mus musculus [23] was 0 throughout.
Turning to `CC1(C)CC(OP(=S)(NCCCl)NCCCl)CC(C)(C)N1O`, the ILS amounted to 33% with Mus musculus [16] and 15% in the experiment with Mus musculus [31]. Also, the “30 day survival / total” value in the experiment on Mus musculus [30] and with Mus musculus [32] was 0 throughout.
